The text below walks through data of ChEMBL document CHEMBL2321841, “Structure-based drug design and potent anti-cancer activity of tricyclic 5:7:5-fused diimidazo[4,5-d:4',5'-f][1,3]diazepines” (Bioorg Med Chem, 2013).

The test system of assay [1] is PC-3. The assay can be described thus: Growth inhibition of human PC3 cells at 100 uM after 72 hrs by WST1 assay. The class given is functional. The settings on record: PC-3, 72 h, read-out: GI. The essentials:
(§1)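 The highest concentration, 100 μM, comes from a nine-point series (100 μM to 5 nM) of DMSO-dissolved compound. Cells were seeded the day before at 0.5–1.7 × 10^3 cells/well in RPMI + 10% FBS, with 4 replicates per dilution. Exposure was 72 h at 37°C, 5% CO2, against a DMSO vehicle control. WST-1 was added for 4 h and absorbance read at 450–690 nm. Growth inhibition by ≤75% was scored as not effective.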
On the technique in general: Tetrazolium assays rely on reduction of a dye to a coloured formazan, in cell work by metabolically active cells.

The subject of assay [2] is OVCAR-3. The assay can be described thus: Growth inhibition of human OVCAR3 cells at 100 uM after 72 hrs by WST1 assay. Format: functional. Particulars: OVCAR-3, 72 h, read-out: GI. The essentials: as §1
Assay [3] deals with A549. The assay can be described thus: Growth inhibition of human A549 cells at 100 uM after 72 hrs by WST1 assay. The class given is functional. Particulars: A549, 72 h, read-out: GI. The essentials: as §1
For assay [4], the system named is MCF7. The assay can be described thus: Growth inhibition of human MCF7 cells at 100 uM after 72 hrs by WST1 assay. Format: functional. Particulars: MCF7, 72 h, read-out: GI. In short, it runs like this: as §1
The nature of assay [5]: Growth inhibition of human H460 cells at 100 uM after 72 hrs by WST1 assay. Particulars: NCI-H460, 72 h, read-out: GI. The class given is functional. In short, it runs like this: as §1
Assay [6] deals with MDA-MB-231. Nature of the assay: Growth inhibition of human MDA-MB-231 cells at 100 uM after 72 hrs by WST1 assay. Format: functional. The settings on record: MDA-MB-231, 72 h, read-out: GI. The essentials:
as §1

The test system of assay [7] is MCF7. The assay can be described thus: Cytotoxicity against human MCF7 cells after 72 hrs by WST1 assay. The settings on record: MCF7, 72 h. The class given is functional, cell-based. In short, it runs like this: (§2)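 Cells were seeded the day before dosing at 0.5–1.7 × 10^3 cells/well in RPMI + 10% FBS. Compounds were dissolved in DMSO (stocks 100–200 mM) and tested at nine concentrations from 100 μM to 5 nM, in 4 replicates per dilution, with experiments repeated 1x or 2x. Exposure was 72 h at 37°C, 5% CO2, against a DMSO vehicle control. WST-1 was then added for 4 h and absorbance read at 450–690 nm.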

Assay [8] relates to A549. The assay can be described thus: Cytotoxicity against human A549 cells after 72 hrs by WST1 assay. The class given is functional, cell-based. The settings on record: A549, 72 h. The essentials: as §2
A short description of assay [9]: Cytotoxicity against human H460 cells after 72 hrs by WST1 assay. Format: functional, cell-based. Particulars: NCI-H460, 72 h. The essentials:
as §2

Assay [10] concerns PC-3. Nature of the assay: Cytotoxicity against human PC3 cells after 72 hrs by WST1 assay. Format: functional, cell-based. Particulars: PC-3, 72 h. The essentials: as §2
For assay [11], the system named is OVCAR-3. The assay can be described thus: Cytotoxicity against human OVCAR3 cells after 72 hrs by WST1 assay. Particulars: OVCAR-3, 72 h. Format: functional, cell-based. The essentials:
as §2

Assay [12] relates to MDA-MB-231. Nature of the assay: Cytotoxicity against human MDA-MB-231 cells after 72 hrs by WST1 assay. The class given is functional, cell-based. The settings on record: MDA-MB-231, 72 h. In short, it runs like this: as §2

For the compound `COc1ccc(Cn2cnc3c4nc(=O)n(-c5ccccc5)c-4ncnc32)cc1`, the inhibition of growth at 100 µM (in the assay on PC-3 [1]; with OVCAR-3 [2]; in the assay with A549 [3]; with MCF7 [4]; in [5]; in the assay with MDA-MB-231 [6]) was ≤ 75% throughout.

As usually defined, the IC50 is the concentration that inhibits the measured activity by half. Lower therefore signals inhibition by little substance. Turning to `COc1ccc(Cn2c3ncnc4c(ncn4Cc4ccc(OC)cc4)c-3nc2=O)cc1`, the IC50 in the assay with MCF7 [7] was determined as 7.59 µM; in the assay with A549 [8], 2.56 µM; in assay [9] it was 2.87 µM; in the assay on PC-3 [10], 4.9 µM.

For `COc1ccc(CCn2c3ncnc4c(ncn4Cc4ccc(OC)cc4)c-3nc2=O)cc1`, the inhibition of growth at 100 µM (with PC-3 [1]; in the assay with OVCAR-3 [2]; in the assay with A549 [3]; in the assay on MCF7 [4]; in [5]; in the assay with MDA-MB-231 [6]) was ≤ 75% throughout.

As to `COc1ccc(Cn2cnc3c4nc(=O)n(Cc5ccc(N(C)C)cc5)c-4ncnc32)cc1`, the IC50 amounted to 9.43 µM in the assay with OVCAR-3 [11]; 15.1 µM in the assay with MCF7 [7]; 8.82 µM in the assay on MDA-MB-231 [12]; 8.81 µM with A549 [8]; 8.44 µM in [9]; 202 µM in the assay with PC-3 [10].

In the case of `CCn1c2ncnc3c(ncn3Cc3ccc(OC)cc3)c-2nc1=O`, the inhibition of growth at 100 µM (with PC-3 [1]; in the assay with OVCAR-3 [2]; with A549 [3]; in the assay on MCF7 [4]; in assay [5]; with MDA-MB-231 [6]) was ≤ 75% throughout.

In the case of `COc1ccc(Cn2cnc3c4nc(=O)n(Cc5cccnc5)c-4ncnc32)cc1`, the IC50 in the assay with OVCAR-3 [11] is 9.89 µM; with MCF7 [7], 19.8 µM; in the assay on MDA-MB-231 [12], 8.68 µM; in the assay on A549 [8] it was 8.05 µM; in [9] it was 8.3 µM; with PC-3 [10] it was 26.9 µM.

As for `COc1ccc(Cn2c3nc(-c4ccc(C)cc4)nc4c(ncn4Cc4ccc(OC)cc4)c-3nc2=O)cc1`, the inhibition of growth at 100 µM (in the assay with PC-3 [1]; in the assay on OVCAR-3 [2]; in the assay on A549 [3]; with MCF7 [4]; in [5]; with MDA-MB-231 [6]) was ≤ 75% throughout.

`COc1ccc(Cn2cnc3c4nc(=O)n(CCN5CCOCC5)c-4ncnc32)cc1`: the inhibition of growth at 100 µM (in the assay with PC-3 [1]; in the assay on OVCAR-3 [2]; in the assay on A549 [3]; in the assay with MCF7 [4]; in assay [5]; in the assay on MDA-MB-231 [6]) was ≤ 75% in each case.

In the case of `COc1ccc(Cn2cnc3c4nc(=O)n(CCN5CCCCC5)c-4ncnc32)cc1`, the inhibition of growth at 100 µM (in the assay on PC-3 [1]; with OVCAR-3 [2]; in the assay on A549 [3]; in the assay with MCF7 [4]; in assay [5]; in the assay with MDA-MB-231 [6]) was ≤ 75% throughout.

Consider `CCOC(=O)Cn1c2ncnc3c(ncn3Cc3ccc(OC)cc3)c-2nc1=O`, for which the inhibition of growth at 100 µM in the assay with PC-3 [1], in the assay with OVCAR-3 [2] and in the assay on MCF7 [4] was ≤ 75% throughout. Also, the IC50 in the assay on MDA-MB-231 [12] was found to be 37 µM; with A549 [8] it was 33.5 µM; in assay [9], 34.5 µM.

Regarding `COc1ccc(Cn2cnc3c4nc(=O)n(Cc5cccc(Cl)c5)c-4ncnc32)cc1`, the IC50 in the assay with OVCAR-3 [11] stood at 1.07 µM; with MCF7 [7], 2.49 µM; with MDA-MB-231 [12], 1.15 µM; with A549 [8], 0.89 µM; in assay [9], 1 µM; in the assay on PC-3 [10], 0.97 µM.

As to `CCn1cnc2c3nc(=O)n(Cc4ccc(OC)cc4)c-3ncnc21`, the inhibition of growth at 100 µM (in the assay with PC-3 [1]; in the assay on OVCAR-3 [2]; with A549 [3]; in the assay on MCF7 [4]; in [5]; with MDA-MB-231 [6]) was ≤ 75% each time.

`COc1ccc(Cn2cnc3c4nc(=O)n(Cc5cccc(OC)c5)c-4ncnc32)cc1`: the IC50 in the assay on OVCAR-3 [11] worked out at 2.5 µM; in assay [9], 1.55 µM; in the assay with PC-3 [10] it was 5.15 µM.

As to `COc1ccc(Cn2cnc3c4nc(=O)n(Cc5ccc(F)cc5)c-4ncnc32)cc1`, the IC50 in the assay with MCF7 [7] turned out to be 4.05 µM; with A549 [8], 1.65 µM.

Turning to `COCCOc1ccc(Cn2c3ncnc4c(ncn4Cc4ccc(OC)cc4)c-3nc2=O)cc1`, the concentration for half-maximal inhibition (IC50) came to 5.45 µM with OVCAR-3 [11]; 14.8 µM in the assay with MCF7 [7]; 5.61 µM in the assay on MDA-MB-231 [12]; 4.89 µM in the assay on A549 [8]; 5.14 µM in [9]; 6.7 µM in the assay on PC-3 [10].

For `COc1ccc(Cn2cnc3c4nc(=O)n(Cc5ccc(O)cc5)c-4ncnc32)cc1`, the IC50 is 4.36 µM in the assay with OVCAR-3 [11]; 6.58 µM in the assay with MCF7 [7]; 3.15 µM in the assay on MDA-MB-231 [12]; 4.21 µM in the assay with A549 [8]; 4.68 µM in [9]; 5.12 µM in the assay on PC-3 [10].

As to `COc1ccc(Cn2c3nc(CCCC(=O)O)nc4c(ncn4Cc4ccc(OC)cc4)c-3nc2=O)cc1`, the inhibition of growth at 100 µM (with PC-3 [1]; in the assay on OVCAR-3 [2]; with A549 [3]; with MCF7 [4]; in [5]; in the assay on MDA-MB-231 [6]) was ≤ 75% each time.

Regarding `COc1ccc(Cn2c3ncnc4c(ncn4Cc4ccccc4)c-3nc2=O)cc1`, the inhibition of growth at 100 µM (with PC-3 [1]; in the assay with OVCAR-3 [2]; with A549 [3]; in the assay on MCF7 [4]; in assay [5]; in the assay with MDA-MB-231 [6]) was ≤ 75% throughout.

Turning to `COc1ccc(Cn2cnc3c4nc(=O)n(Cc5ccccc5OC)c-4ncnc32)cc1`, the inhibition of growth at 100 µM (in the assay on PC-3 [1]; in the assay with OVCAR-3 [2]; with A549 [3]; with MCF7 [4]; in [5]; with MDA-MB-231 [6]) was ≤ 75% in each case.

`CCc1nc2n(Cc3ccc(OC)cc3)c(=O)nc-2c2ncn(Cc3ccc(OC)cc3)c2n1`: the inhibition of growth at 100 µM (in the assay on PC-3 [1]; with OVCAR-3 [2]; in the assay with A549 [3]; in the assay with MCF7 [4]; in assay [5]; in the assay on MDA-MB-231 [6]) was ≤ 75% in each case.

In the case of `COc1ccc(Cn2c3nc(C)nc4c(ncn4Cc4ccc(OC)cc4)c-3nc2=O)cc1`, the inhibition of growth at 100 µM (in the assay on PC-3 [1]; with OVCAR-3 [2]; in the assay with A549 [3]; with MCF7 [4]; in assay [5]; in the assay with MDA-MB-231 [6]) was ≤ 75% throughout.

Turning to `COc1ccc(Cn2cnc3c4nc(=O)n(-c5ccc(OC)cc5)c-4ncnc32)cc1`, the inhibition of growth at 100 µM (in the assay on PC-3 [1]; with OVCAR-3 [2]; in the assay with A549 [3]; in the assay with MCF7 [4]; in [5]; with MDA-MB-231 [6]) was ≤ 75% in each case.

As to `COc1ccc(Cn2c3nc(CCC(=O)O)nc4c(ncn4Cc4ccc(OC)cc4)c-3nc2=O)cc1`, the inhibition of growth at 100 µM (with PC-3 [1]; with OVCAR-3 [2]; in the assay on A549 [3]; in the assay on MCF7 [4]; in [5]; with MDA-MB-231 [6]) was ≤ 75% each time.

`COc1ccc(Cn2c3nc(-c4ccccc4)nc4c(ncn4Cc4ccc(OC)cc4)c-3nc2=O)cc1`: the inhibition of growth at 100 µM (in the assay with PC-3 [1]; in the assay with OVCAR-3 [2]; with A549 [3]; with MCF7 [4]; in [5]; with MDA-MB-231 [6]) was ≤ 75% throughout.

As to `COc1ccc(Cn2c3ncnc4c(ncn4Cc4ccc(F)cc4)c-3nc2=O)cc1`, the half-maximal inhibitory concentration (IC50) with MCF7 [7] came out at 5.87 µM; in the assay on MDA-MB-231 [12] it was 5.33 µM; in the assay on A549 [8], 4.4 µM; in assay [9], 5.06 µM; with PC-3 [10], 7.67 µM. The inhibition of growth at 100 µM with OVCAR-3 [2] is ≤ 75%.

Consider `COc1ccc(Cn2cnc3c4nc(=O)n(CCCl)c-4ncnc32)cc1`, for which the inhibition of growth at 100 µM in the assay with OVCAR-3 [2], with MCF7 [4] and in the assay with MDA-MB-231 [6] was ≤ 75% each time. Also, the IC50 in the assay with A549 [8] came to 8.63 µM; in [9] it was 7.9 µM; in the assay with PC-3 [10] it was 9.33 µM.
